In ChEMBL document CHEMBL5608183, “Synthesis and evaluation of 3,4,5-trisubstituted triazoles as G protein-biased kappa opioid receptor agonists” (Eur J Med Chem, 2024):
The source made the active and inactive calls. No cut-off for these calls is given here.

What was measured:
[1] = molecular target: T1, Kappa-type opioid receptor (Homo sapiens, UniProt P41145); experiment: Agonist activity at recombinant human kappa opioid receptor extracted from CHO cell membrane assessed as induction of [35S]GTPgammaS binding incubated for 1 hr by TopCount NXT Microplate Scintillation and Luminescence Counter analysis; assay type: functional, cell membranes
T1 sequence (P41145 whole entry): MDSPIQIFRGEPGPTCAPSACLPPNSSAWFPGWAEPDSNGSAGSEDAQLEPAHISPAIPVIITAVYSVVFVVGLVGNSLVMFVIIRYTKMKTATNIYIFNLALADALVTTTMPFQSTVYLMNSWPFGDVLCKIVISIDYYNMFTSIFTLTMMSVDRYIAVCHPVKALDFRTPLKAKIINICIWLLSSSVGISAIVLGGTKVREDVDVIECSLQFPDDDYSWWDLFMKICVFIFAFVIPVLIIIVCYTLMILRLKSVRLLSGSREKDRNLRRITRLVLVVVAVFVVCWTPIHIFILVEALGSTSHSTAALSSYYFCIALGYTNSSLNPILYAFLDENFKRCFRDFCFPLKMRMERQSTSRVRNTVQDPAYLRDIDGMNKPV

[2] = Metabolic stability in mouse liver microsome assessed as half life at 1 uM by LC-MS/MS analysis; assay type: ADME; conditions: liver microsomes
Summary of the method: (§1)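 Hepatic microsomes (1 mg/mL) were incubated with 1 μM compound at 37 °C with continuous shaking. Reactions were quenched with acetonitrile at 5-min intervals over 1 h and filtered. Half-life was determined by LC-MS/MS.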

[3] = molecular target: T1, Kappa-type opioid receptor; experiment: Agonist activity at recombinant human kappa opioid receptor extracted from CHO cell membrane assessed as induction of [35S]GTPgammaS binding by measuring maximum efficacy at 10 uM incubated for 1 hr by TopCount NXT Microplate Scintillation and Luminescence Counter analysis relative to U69,593; assay type: functional, cell membranes
[4] = Metabolic stability in human liver microsome assessed as half life at 1 uM by LC-MS/MS analysis; assay type: ADME, microsomes; conditions: for t1/2: microsomes, 1 µM; for half-life at 1 µM: liver microsomes; summary of the method: as §1
[5] = molecular target: T1, Kappa-type opioid receptor; experiment: Agonist activity at human kappa opioid receptor tranfected in U2OS cells co-transfected with arrestin2-EFC assessed as induction of beta arrestin2 recruitment incubated for 90 mins by Synergy HT luminometer; assay type: functional, cell-based
Summary of the method: (§2)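 PathHunter enzyme-fragment complementation in U2OS cells stably expressing hKOR and βarrestin2, grown in MEM with 10% FBS, geneticin and hygromycin B, run per manufacturer's protocol. Concentration–response curves were fit by three-parameter nonlinear regression, normalized to vehicle and to maximal stimulation by the reference agonist U69,593 on the same plate. 2–4 replicates per experiment; n ≥ 3 independent experiments; 95% CI.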

[6] = molecular target: T1, Kappa-type opioid receptor; experiment: Agonist activity at human kappa opioid receptor tranfected in U2OS cells co-transfected with arrestin2-EFC assessed as induction of beta arrestin2 recruitment by measuring maximum efficacy incubated for 90 mins by Synergy HT luminometer relative to […]; assay type: functional, cell-based
Summary of the method: as §2, with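 “plate.” for “plate. 2–4 replicates per experiment; n ≥ 3 independent experiments; 95% CI.”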

[7] = molecular target: Delta-type opioid receptor (Homo sapiens) (UniProt P41143); experiment: Binding affinity to delta opioid receptor (unknown origin) assessed as inhibition of [3H]-D-Ala2,D-Leu5-enkephalin binding at 10 uM by radioligand binding assay relative to control
Delta-type opioid receptor (Homo sapiens), sequence (P41143 whole entry): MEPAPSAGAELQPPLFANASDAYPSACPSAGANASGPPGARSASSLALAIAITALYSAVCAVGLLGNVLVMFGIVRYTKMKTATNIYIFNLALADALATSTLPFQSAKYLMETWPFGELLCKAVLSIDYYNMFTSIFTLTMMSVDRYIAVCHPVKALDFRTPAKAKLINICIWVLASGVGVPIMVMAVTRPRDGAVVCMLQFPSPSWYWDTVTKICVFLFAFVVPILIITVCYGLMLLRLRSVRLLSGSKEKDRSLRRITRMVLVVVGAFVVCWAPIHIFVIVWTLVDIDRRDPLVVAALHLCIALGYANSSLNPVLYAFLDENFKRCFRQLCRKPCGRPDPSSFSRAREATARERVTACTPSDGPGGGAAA

[8] = molecular target: T1, Kappa-type opioid receptor; experiment: Displacement of [3H]-[…] from kappa opioid receptor (unknown origin) assessed as inhibition constant by radioligand binding assay
[9] = molecular target: T1, Kappa-type opioid receptor; experiment: Binding affinity to kappa opioid receptor (unknown origin) assessed as inhibition of [3H]-[…] binding at 10 uM by radioligand binding assay relative to control; conditions: filed as agonist
[10] = molecular target: Mu-type opioid receptor (Homo sapiens) (UniProt P35372); experiment: Binding affinity to Mu opioid receptor (unknown origin) assessed as inhibition of [3H]-D-Ala2,N-MePhe4,Gly-ol-enkephalin binding at 10 uM by radioligand binding assay relative to control
Mu-type opioid receptor (Homo sapiens), sequence (P35372 whole entry): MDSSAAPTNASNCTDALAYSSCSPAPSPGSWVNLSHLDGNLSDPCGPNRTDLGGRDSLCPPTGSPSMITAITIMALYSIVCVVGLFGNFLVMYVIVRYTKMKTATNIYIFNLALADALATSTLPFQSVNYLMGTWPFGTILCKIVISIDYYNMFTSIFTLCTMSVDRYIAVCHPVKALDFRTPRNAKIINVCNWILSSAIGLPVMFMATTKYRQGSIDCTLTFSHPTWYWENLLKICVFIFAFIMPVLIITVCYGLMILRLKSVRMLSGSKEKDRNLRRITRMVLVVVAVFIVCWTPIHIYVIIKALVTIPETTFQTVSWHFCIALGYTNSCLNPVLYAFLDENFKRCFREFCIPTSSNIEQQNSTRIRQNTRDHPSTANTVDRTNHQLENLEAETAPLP

Row | Structure (SMILES) | half-life at 1 µM [2] [min] | Emax ([3]; filed as agonist) [%] | half-life at 1 µM [4] [min] | EC50 [1] [nM] | EC50 [5] [nM] | Emax ([6]; filed as agonist) [%] | other results
1 | FC(F)(F)c1ccccc1CCc1nnc(-c2ccccn2)n1Cc1cccs1 |  |  |  | 429 |  |  | 
2 | Cc1ccc(CCc2nnc(-c3ccccn3)n2Cc2ccco2)cc1C(F)(F)F | 0.8 | 90 |  | 21 | 803 |  | t1/2 [4]: 0.9 min
3 | Cc1ccc(CSc2nnc(-c3ccccn3)n2Cc2ccco2)cc1C(F)(F)F |  |  |  |  |  |  | t1/2 [4]: 1.1 min
4 | Brc1ccccc1CCc1nnc(-c2ccccn2)n1Cc1cccs1 |  | 84 |  | 358 |  |  | 
5 | Cc1ccc(/C=C/c2nnc(-c3nccn3C)n2Cc2cccs2)cc1C(F)(F)F |  |  |  | 787 |  |  | 
6 | Cc1ccc(CCc2nnc(-c3ccccn3)n2CC2CC2)cc1C(F)(F)F |  |  |  | 213 | 6220 |  | 
7 | c1ccc(-c2nnc(CCc3cccc4ccccc34)n2Cc2cccs2)nc1 |  |  |  | 184 |  |  | 
8 | Clc1ccc(CCc2nnc(-c3ccccn3)n2Cc2cccs2)c(Cl)c1 | 2.6 | 91 | 2.1 | 32 | 5160 | 154 | 
9 | Cc1ccc(CCc2nnc(-c3ccccn3)n2Cc2cccs2)cc1C(F)(F)F | 1.5 |  | 1.4 | 11 | 594 | 102 | inhibition [7]: 30.7%; Ki [8]: 5.8 nM; inhibition [9]: 99.7%; inhibition [10]: 30.9%
10 | Cc1ccc(CCc2nnc(-c3ccc4ccccc4c3)n2Cc2cccs2)cc1C(F)(F)F |  |  |  | 2960 |  |  | 
11 | Cc1ccc(CCc2nnc(-c3ccccn3)n2Cc2ccncc2)cc1C(F)(F)F |  |  |  |  |  |  | Activity [1]: inactive
12 | Cc1ccc(CCc2nnc(-c3ccccn3)n2Cc2ccccc2)cc1C(F)(F)F | 1.3 |  | 0.9 | 83 | 6740 | 183 | 
13 | Brc1ccc(CCc2nnc(-c3ccccn3)n2Cc2cccs2)cc1 |  | 92 |  | 20 | 723 | 93 | 
14 | Cc1ccc(CCc2nnc(-c3ncccn3)n2Cc2cccs2)cc1C(F)(F)F |  |  |  | 57 | 2220 | 150 | 
15 | c1ccc(-c2nnc(CCc3ccc4ccccc4c3)n2Cc2cccs2)nc1 |  |  |  | 12 | 896 |  | 
16 | Cc1ccc(CCc2nnc(-c3ccc4ccccc4n3)n2Cc2cccs2)cc1C(F)(F)F |  |  |  | 872 |  |  | 
17 | Cc1ccc(CCc2nnc(-c3ccccc3)n2Cc2cccs2)cc1C(F)(F)F | 0.9 |  | 1.8 | 406 |  |  | 
18 | Cc1ccc(/C=C/c2nnc(-c3nccn3C)n2Cc2nccs2)cc1C(F)(F)F |  | 309 |  |  | 2190 |  | Emax [6]: 36%
19 | Brc1cccc(CCc2nnc(-c3ccccn3)n2Cc2cccs2)c1 |  | 89 |  | 51 | 5610 | 118 | 
20 | Cc1ccc(CCc2nnc(-c3ncccc3C)n2Cc2cccs2)cc1C(F)(F)F |  |  |  | 13 | 1610 | 118 | 
21 | COc1ccc(CCc2nnc(-c3ccccn3)n2Cc2cccs2)cc1 |  |  |  | 122 |  |  | 
22 | Cc1ccc(CCc2nnc(-c3ccncn3)n2Cc2cccs2)cc1C(F)(F)F |  |  |  | 991 |  |  | 
23 | Cc1ccc(CCc2nnc(-c3cccc4ccccc34)n2Cc2cccs2)cc1C(F)(F)F |  |  |  | 429 |  |  | 
24 | Clc1ccc(CCc2nnc(-c3ccccn3)n2Cc2cccs2)cc1Cl | 1.2 |  | 1.5 | 5 | 319 |  | 

Continued, in another order:

Row | half-life at 1 µM [2] [min] | Emax ([3]; filed as agonist) [%] | half-life at 1 µM [4] [min] | Structure (SMILES) | EC50 [1] [nM] | EC50 [5] [nM] | Emax ([6]; filed as agonist) [%] | other results
25 | 1 |  | 69.7 | c1ccc(-c2nnc(-c3ccccn3)n2Cc2cccs2)cc1 |  |  |  | 
26 | 1.5 | 91 | 3.1 | Cc1ccc(CCc2nnc(-c3nccn3C)n2Cc2cccs2)cc1C(F)(F)F | 34 | 1020 | 132 | 
27 |  | 90 |  | Fc1ccc(CCc2nnc(-c3ccccn3)n2Cc2cccs2)cc1 | 284 | 2640 | 97 | 
28 |  | 83 |  | Cc1ccc(/C=C/c2nnc(-c3ccccn3)n2Cc2nccs2)cc1C(F)(F)F | 1130 |  |  | 
29 | 2.5 |  | 17.4 | OC(Cc1ccccc1)c1nnc(-c2ccccn2)n1Cc1ccco1 (stereo not given) |  |  |  | Emax [3]: 20%
30 | 2.6 |  | 20.7 | OC(Cc1nnc(-c2ccccn2)n1Cc1cccs1)c1ccccc1 (stereo not given) |  |  |  | Emax [3]: 17%
31 | 1.2 |  | 8.1 | O=C(Cc1ccccc1)c1nnc(-c2ccccn2)n1Cc1ccco1 |  |  |  | Emax [3]: 4%
32 |  | 64 |  | Cc1ccc(CCc2nnc(-c3ccccn3)n2Cc2nccs2)cc1C(F)(F)F | 34 | 1290 | 95 | 
33 | 30.2 | 79 | 22 | Cc1ccc(/C=C/c2nnc(-c3ccccn3)n2Cc2cccs2)cc1C(F)(F)F | 496 |  |  | 
34 | 32.2 | 89 |  | Cc1ccc(/C=C/c2nnc(-c3ccccn3)n2Cc2ccco2)cc1C(F)(F)F | 1170 |  |  | t1/2 [4]: 18 min
35 | 1.6 | 87 | 1.7 | Cc1ccc(CCc2nnc(-c3ccccn3)n2Cc2cccnc2)cc1C(F)(F)F | 55 | 421 | 119 | 
36 | 3.3 | 86 | 3.3 | Clc1ccc(CCc2nnc(-c3ccccn3)n2Cc2cccs2)cc1 | 33 | 2870 | 137 | 
37 | 1.6 | 76 | 5.5 | c1ccc(CCc2nnc(-c3ccccn3)n2Cc2cccs2)cc1 | 926 |  |  | 
38 | 1 |  | 1.6 | Cc1ccc(CCc2nnc(-c3ccccn3)n2-c2ccccc2)cc1C(F)(F)F |  |  |  | Activity [1]: inactive
39 | 1.9 |  | 9.1 | FC(Cc1ccccc1)c1nnc(-c2ccccn2)n1Cc1ccco1 (stereo not given) |  |  |  | 
40 |  | 84 |  | Cc1ccc(CCc2nnc(-c3ccccn3)n2Cc2ccccn2)cc1C(F)(F)F | 175 | 8120 | 127 | 
41 |  | 85 |  | Cc1ccc(CCc2nnc(-c3cccnc3)n2Cc2cccs2)cc1C(F)(F)F | 1880 |  |  | 
42 | 0.9 | 82 | 7.2 | FC(Cc1nnc(-c2ccccn2)n1Cc1cccs1)c1ccccc1 (stereo not given) |  |  |  | 
